Most compounds without a hit are left out; they make up all but 1.8% or so of the library.
M4 ag: agonists of human muscarinic M4 receptor (CHRM4); P08173; AID 624127; activation, % at 3 µM; CHO-K1 hM4/Gqi5, Fluo-8 calcium fluorescence; vehicle 0%, full acetylcholine response 100%; 0.14% of 360,000 active;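 active means activation above the run mean over all test wells plus 3 SD, cut at about 32% in these data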;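 further: peak over basal fluorescence ratio per well then scaled between controls; 0% = DMSO wells and 100% = acetylcholine at EC100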
M4 antag: CHRM4 antagonism in calcium assay | P08173 | CHO-hM4 cells, ACh EC80, Fluo-8 calcium fluorescence | inhibition, % at 3 µM | 0.73% of 360,000 active | AID 624125;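 active means inhibition above its plate's cutoff, the mean inhibition of sample wells plus 3 SD, cut at about 27% in these data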;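 further: 0% = acetylcholine EC80 with DMSO and 100% = DMSO without agonist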
CHRM5 antagonist: blocks acetylcholine activation of human M5 receptor. P08912. CHO-hM5 cells, Fluo-8 calcium fluorescence, ACh EC80. inhibition, % at 3 µM. 0.59% of 360,000 active. AID 624040;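 active means inhibition above a per-plate cutoff, the mean of that plate's test compounds plus 3 SD, cut at about 27% in these data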;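 further: 0% = acetylcholine EC80 with DMSO and 100% = DMSO without agonist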
Target sequence (P08912 whole entry, looked up): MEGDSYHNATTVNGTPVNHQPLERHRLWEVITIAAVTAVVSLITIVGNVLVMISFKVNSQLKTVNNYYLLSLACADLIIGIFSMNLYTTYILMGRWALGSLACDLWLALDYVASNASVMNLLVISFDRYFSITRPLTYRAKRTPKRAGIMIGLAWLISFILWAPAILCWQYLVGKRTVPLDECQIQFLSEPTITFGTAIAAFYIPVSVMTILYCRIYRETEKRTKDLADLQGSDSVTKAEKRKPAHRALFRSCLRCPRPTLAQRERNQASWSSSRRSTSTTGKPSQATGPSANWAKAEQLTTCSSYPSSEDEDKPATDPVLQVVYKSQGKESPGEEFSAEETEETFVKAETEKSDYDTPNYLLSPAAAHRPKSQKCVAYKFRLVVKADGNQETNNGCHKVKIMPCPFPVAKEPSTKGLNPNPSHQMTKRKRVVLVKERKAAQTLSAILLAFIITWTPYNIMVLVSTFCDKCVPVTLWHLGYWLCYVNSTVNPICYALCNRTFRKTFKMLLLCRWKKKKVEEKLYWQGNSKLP
M4 PAM: CHRM4 positive allosteric modulation; P08173; activation, % at 3 µM; 0.4% of 360,000 active; CHO-K1 hM4/Gqi5, Fluo-8 calcium fluorescence, ACh EC20; 0% = ACh EC20, 100% = maximal ACh; AID 624126;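 active means activation above its plate's cutoff, the mean activation of sample wells plus 3 SD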
M5 ag: CHRM5 agonism in calcium assay | 0.19% of 360,000 active | activation, % at 3 µM | AID 624037 | P08912 | CHO-K1 hM5 cells, Fluo-8 calcium fluorescence; 0% DMSO wells, 100% maximal acetylcholine response;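 active means activation above the run's mean over test compounds plus 3 SD, cut at about 23% in these data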;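 further: signal is peak over basal fluorescence ratio across the kinetic read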
M5 PAM: positive allosteric modulators of human muscarinic M5 receptor; P08912; CHO-K1 hM5, Fluo-8 calcium, ACh EC20 PAM; 0% = ACh EC20, 100% = ACh EC100; activation, % at 3 µM; 0.3% of 360,000 active;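 active means activation above the run cutoff, the mean activation of all test compounds plus 3 SD, cut at about 18% in these data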
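system = human M5 receptor in CHO-K1 cells | compound = one concentration, 3 µM final (nominal) | schedule = Post-acetylcholine fluorescence recording 140 s | signal = Fluo-8 calcium dye fluorescence, kinetic read | benchmarks = low control EC20 acetylcholine (0%), high control EC100 acetylcholine (100%) | repeats = singlicate, one well per test compound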
An asterisk follows results filed as active; ! = not confirmed by another sample.

SMILES | M4 ag | M4 antag | CHRM5 antagonist | M4 PAM | M5 ag | M5 PAM
Cc1ccc(/C=N/NC(=O)c2nnn(-c3nonc3N)c2-c2cccs2)cc1 | 10 | -1 | 2 | 10 | 30* | 13
COc1ccc(NC(=O)N2CCN(c3nc(-c4cccc(OC)c4)cs3)CC2)cc1 | 16 | 12 | 17 | -5 | 2 | -17
CN(Cc1ccccc1C(F)(F)F)C(=O)C1CCC(=O)N(CC2CCCCC2)C1 (centres undefined) | 2 | -4 | 4 | 0 | 1 | -3
N#C/C(=C\c1cccn1S(=O)(=O)c1cccc([N+](=O)[O-])c1)S(=O)(=O)c1ccc(F)cc1 | 3 | -1 | 0 | 2 | -3 | 3
C[N+]12CCC(CC1)C(OC(=O)C(O)(c1ccccc1)c1ccccc1)C2 (centres undefined) | 0 | 100* | 99* | -18 | -2 | -18
CN(C)c1ccc(/C=C/c2cccc[n+]2[O-])cc1 | 1 | 3 | 7 | -2 | 6 | 1
COc1ccc(C(=O)Nc2cccc([N+](=O)[O-])c2)cc1Br | 1 | -4 | 6 | 0 | -2 | 0
COCCNc1nc(N2CCCCC2)c2cnn(C)c2n1 | 1 | 3 | -26 | 0 | -2 | 18*
N#CCCN1CCN(CCC#N)C1=S | 1 | -10 | 8 | 0 | 30* | -7
COc1ccccc1S(=O)(=O)N(C)C[C@H]1Oc2cc(C#CCC3CCCC3)ccc2S(=O)(=O)N([C@H](C)CO)C[C@H]1C | 1 | 1 | 2 | 0 | -1 | 4
CCc1ccc(N2CC(C(=O)N3CCN(c4ccccn4)CC3)CC2=O)cc1 (centres undefined) | 1 | -24 | 0 | 26* | 3 | 0
O=C(COC(=O)C1CCC1)Nc1ccc(OC(F)F)cc1 | 1 | 0 | 0 | -4 | -5 | 1
Cc1occc1C(=O)NC(C)C(C)(C)C (centres undefined) | 2 | 29* | 10 | 15 | -1 | -3
CCCCc1nc2cc(C(=O)NCc3nccn3CC)ccc2o1 | 1 | 32* | 5 | -12 | -10 | -15
CC[C@H](C)[C@H](NC(N)=O)C(=O)Nc1ccc(S(=O)(=O)NC(C)C)cc1 | 1 | 30* | -1 | -5 | -5 | 6
CCOC(=O)C1CCCN(C(=O)c2ccc(S(=O)(=O)Nc3ccccc3OC)cc2)C1 (centres undefined) | 4 | 7 | 7 | -2 | 3 | -2
Fc1ccc([C@@H]2CCNC[C@H]2COc2ccc3c(c2)OCO3)cc1 | 15 | 34*! | 30*! | -17 | 7 | -19
NS(=O)(=O)c1ccc(Nc2nc(-c3ccc(O)cc3)cs2)cc1 | 2 | 19 | 12 | -11 | 1 | -11
CCn1nnnc1SCC(=O)Nc1ccc(OCc2ccccc2)cc1 | 2 | -7 | -12 | 27* | -4 | 34*
COC(=O)C1=CN(Cc2cccs2)C=C(C(=O)OC)C1c1cccc(Cl)c1 | -1 | 8 | 9 | -7 | -10 | -21
CCCCn1nnnc1C(c1cc2ccccc2o1)N(CCN(C)C)Cc1ccccc1 (centres undefined) | 11 | -1 | -5 | -4 | -2 | 4
Cc1ccc2c(c1)N(C(=O)CCC(=O)NCc1cccnc1)CC(C)O2 (centres undefined) | 0 | -4 | 3 | 5 | 0 | -5
O=C(O)c1cccc2c1/C(=N/O)c1ccccc1-2 | 1 | -11 | -12 | 2 | 4 | 20*
Cc1onc(-c2c(F)cccc2Cl)c1C(=O)Nc1nccs1 | 11 | -4 | 2 | -3 | 4 | -3
COc1ccc(C(=O)N2CCOC2CNC(=O)C(=O)NCCc2ccc(OC)c(OC)c2)cc1 (centres undefined) | 7 | -11 | 6 | 6 | 0 | -1
SMILES | M4 ag | M4 antag | CHRM5 antagonist | M4 PAM | M5 ag | M5 PAM
S=c1c2c(nc3nc[nH]n13)CCC2 | 1 | 3 | -10 | -1 | 9 | 18*
N#Cc1c2c(c(-n3cnc4ccccc43)n3c1nc1ccccc13)CCC2 | 0 | -10 | 31* | -1 | -1 | 47*
CC1(C)CC(N2CCN(Cc3ccccc3)CC2)=CC(=[N+]2CCCCC2)C1 | 1 | -3 | 3 | -13 | -17 | 5
COc1cc(/C=C(/NC(=O)c2ccccc2)C(=O)N2CCOCC2)c([N+](=O)[O-])cc1OC | 1 | 8 | 29* | -1 | -2 | -6
COc1ccc(-c2csc3nc(C)n(-n4cccc4)c(=O)c23)cc1 | -3 | -1 | -4 | 3 | -3 | 10
Cc1cc(C(=O)N2CCN(c3ccc([N+](=O)[O-])cc3)CC2)co1 | 17 | 33* | 1 | 41* | 2 | -7
OCCN1CCN(CCCN2c3ccccc3CCc3ccccc32)CC1 | 3 | -4 | 12 | -1 | -3 | -17
CN(C(=O)Cn1cnc2sccc2c1=O)C1CCCCC1 | 1 | -21 | -4 | 3 | -2 | 4
COc1cc(OC)c(/C=N/NC(=O)Cn2nc([N+](=O)[O-])cc2C)c(OC)c1 | 1 | -15 | -3 | 12* | 0 | 4
COC(=O)c1ccc(CN2C(=O)NC(Cc3c[nH]c4ccccc34)C2=O)cc1 (centres undefined) | 20 | 6 | 14 | -6 | 7 | -9
COC(=O)Cc1ccc(OC(=O)CCS(=O)(=O)c2ccc(C)cc2)cc1 | 0 | -1 | 0 | 0 | -3 | 1
CC(CCc1ccccc1)NC(=O)CC(C)c1ccccc1 (centres undefined) | -1 | 10 | 1 | 1 | -4 | 5
CCC(=O)Nc1cccc(NC(=S)NC(=O)c2ccccc2C)c1 | 4 | 6 | 4 | -5 | 3 | -6
c1cn2c(-c3ccoc3)cncc2n1 | 0 | 8 | 8 | -3 | 0 | 0
COc1ccc(OCc2nn3c(-c4ccco4)nnc3s2)cc1 | 4 | -10 | -2 | -1 | 3 | -6
c1ccc(CNc2nc(-c3ccccn3)nc3ccccc23)cc1 | 9 | -7 | -7 | 10 | 2 | 2
O=C(Cn1nnc(-c2ccc([N+](=O)[O-])cc2)n1)NNC(=O)c1ccccc1 | 2 | 15 | 31* | -2 | -4 | -7
Cc1ccc2nc(C(C)(C)C)c(Cc3cccc(Cl)c3)n2c1 | -2 | 27* | 20 | -15 | -8 | -22
COc1cccc(/C=C2\C(=O)C(=O)c3ccccc32)c1 | 1 | 31* | -5 | -2 | -2 | 1
COc1ccc(CCNC(=O)C(=O)NCC2OCCN2S(=O)(=O)c2cc(F)ccc2F)cc1OC (centres undefined) | 15 | -9 | 1 | -11 | 4 | -6

Screening results deposited in PubChem BioAssay by The Scripps Research Institute Molecular Screening Center.
